Rows were chosen to be rich in hits. Some 3.1% of all compounds tested hit in one or more screens of this group.
HIF act: HIF pathway transcriptional activators, primary screen, cell-based, U2OS HRE-luciferase, luminescence | U2OS HRE-luciferase reporter; normalized: DMSO 0%, desferrioxamine 100% | activation, % at 7.5 µM (by protocol) | 300,000 tested, 0.32% active;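 active means mean activation of at least 10% of the iron chelator positive control signal, with at least half of replicates also reaching 10%; inconclusive means mean and replicate majority disagree about reaching 10%; inactive means mean and most replicates under 10%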
Calb FLC: C. albicans growth inhibition with fluconazole, primary screen, CaCi-2 strain, Alamar Blue fluorescence. C. albicans CaCi-2 (fluconazole-resistant clinical isolate) + fluconazole, 48 h. growth inhibition, % (concentration not given with the values). 300,000 tested, 0.57% active. AID 1979, 2009;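 active means growth inhibition above about 58% in most replicates, limit read from the data, passing the limit was not always enough; inconclusive means exactly half the replicates above a set limit; inactive means most replicates below a set limit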;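 further: all wells also contain fluconazole at 8 µg/ml as a sub-toxic cotreatment; 0% = median of DMSO wells and 100% = median of geldanamycin control wells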
Beta cell apopt: inhibitors of cytokine-induced beta cell apoptosis, primary screen, luminescence; protection from apoptosis, % (test concentration not listed); 300,000 tested, 0.8% active; AID 435005, 2010; INS-1E cytokine-induced death, ATP luminescence, 48 h; percent of positive-control rescue, neutral wells zero;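 active means Every replicate reaches about 75%, or at least half do and their mean reaches it too, limit read from the data; inconclusive means At least half of replicates reach the limit but their mean does not; inactive means Under half of replicates reach the limit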;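 further: 0% = cytokine-treated negative control wells and 100% = positive control rescue; higher means more ATP so stronger rescue from cytokine killing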
CSC inhib: cancer stem cell viability inhibitors, primary screen, luminescence; cancer stem cell-like cells viability; inhibition, % at 7.5 µM; 300,000 tested, 1.1% active; AID 2717, 2010; in the data active means inhibition above about 75%; inconclusive means no clear call, values can overlap the other calls; tested in HMLE shEcad cells
PolyA inh: polyadenylation inhibitors in yeast reporter cells, primary screen, luminescence, S. cerevisiae | S. cerevisiae SKY197-pL101 polyadenylation reporter, beta-gal luminescence; efflux-impaired pdr1/pdr3 knockout yeast; score 100 = 6 SD above DMSO | activity score, % at 12 µM | 300,000 tested, 0.02% active | AID 1875, 2009;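 active means lowest replicate activity score at least 50, where 100 means six control SD above control mean; inconclusive means lowest score under 50 but half or more replicates reach 50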;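 further: yeast exposed to compound for 9 h at 30 °C; higher score means more reporter readthrough which indicates perturbed polyadenylation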
T cruzi inh: inhibitors of intracellular T. cruzi growth, primary screen, luminescence, NIH3T3 host cells; T. cruzi beta-gal in NIH3T3, 90 h; inhibition, % (test concentration not listed); 300,000 tested, 1.4% active;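 active means mean inhibition across valid replicates above about 55%, limit read from the data; inconclusive means mean below that limit but half or more replicates reach it; inactive means mean below it, under half of replicates reach it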;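 further: signal also drops with host cell toxicity which is not excluded here; 0% = plate median of DMSO wells and 100% = zero luminescence signal; higher percent means less beta-gal luminescence so fewer parasites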
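Incubation – ≥90 h infection period, 3 h prior cell attachment · System – NIH/3T3 fibroblasts plus reporter T. cruzi · Doses – compound pinned at 50 nL/well, DMSO · Read-out basis – percent inhibition of parasite-derived β-gal signal · Signal – luminescent β-galactosidase signal after 60 min lysis · Also added – 5000 T. cruzi trypomastigotes/well · Medium – Low-serum DMEM with 2% FBS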
* marks the source's active call; other numbers are inactive results; ? = inconclusive; · = no result given.

SMILES	HIF act	Calb FLC	Beta cell apopt	CSC inhib	PolyA inh	T cruzi inh
COc1ccc(CCN(Cc2ccccn2)C(=S)Nc2cccc(SC)c2)cc1OC	-0.1	9.2	0.7	2.5	-7.9	7.6
N/C(=N\N=C\c1ccc(Br)o1)c1nonc1N	3.1	-3.7	12.4	4.5	0.0	-4.3
CN(C)CCCN(C(=O)c1ccc(S(=O)(=O)N(C)C)cc1)c1nc2ccc(F)cc2s1	1.8	1.9	-3.7	-11.2	1.2	67.3*
Cc1csc(NC(=O)c2nn(C)c(C)c2[N+](=O)[O-])n1	1.0	14.1	-11.6	-18.2	-3.4	7.5
COc1ccc(-c2cc3ccccc3nc2N)cc1OC	0.2	-7.6	4.5	-8.8	-2.0	28.4
CC(/C=C1\SC(=S)N(NC(=O)c2ccc(C)cc2)C1=O)=C\c1ccccc1	-0.8	-38.8	·	12.7	-2.3	-2.6
Cc1ccc(-c2cc(C(=O)NCc3cccnc3)no2)cc1	2.5	4.0	1.3	-5.3	-3.7	-5.6
COC(=O)c1c(NC(=O)CN2CCN(Cc3ccc4c(c3)OCO4)CC2)sc(C)c1C	0.1	-30.0	7.8	60.9	2.5	58.9*
CC(=O)N=c1sc2c3ccccc3ccc2n1C	0.5	2.3	0.5	12.7	-40.1	65.9*
O=C(Nc1ccc(S(=O)(=O)N2CCOCC2)cc1)C1CCN(S(=O)(=O)c2ccccc2)CC1	-0.1	21.0	1.6	2.3	13.0	2.9
COCCn1c(SCC(=O)NC(=O)NCc2ccccc2)nc2ccccc21	-0.3	-2.1	2.0	-4.7	-9.6	55.4*
Cc1nn(-c2ccccc2)c(N2CCCC2)c1/C=N/NC(=O)c1cc(-c2ccccc2)nc2ccccc12	0.3	2.3	8.5	20.5	-17.1	62.7*
COc1cc(OC)cc(-c2sc3ccc(OC)cc3c2C#CC(C)(C)O)c1	·	·	-8.6	-5.6	·	·
Cc1cccc(C(=O)N(CC(=O)Nc2sc(C)c(C)c2C(N)=O)C2CCCC2)c1	-0.5	13.1	0.4	-5.3	5.9	-1.9
CCN(CC)S(=O)(=O)c1ccc(N/N=C/c2ccc(O)cc2O)nc1	117.2*	90.6*	66.4	112.0*	-10.9	26.3
COc1ccccc1N1CCN(c2ncc(C(=O)N3CCN(c4cccc(Cl)c4)CC3)c3ccccc23)CC1	0.1	3.8	88.7*	19.6	-6.3	61.5*
CN(Cc1ccc(C(C)(C)C)cc1)C(=O)C1CCN(C(=O)Nc2ccccc2)CC1	0.0	-2.2	-1.6	30.2	-14.9	2.4
O=C(O)CCN1CCc2ccccc2C1c1ccncc1 (stereo unspecified)	-0.5	-1.1	0.0	-0.4	1.1	-13.3
CC(=O)c1cccc(NC(=O)N2C3CCCC2CC(NC(=O)C2CC2)C3)c1 (stereo unspecified)	-0.1	-2.3	1.0	6.9	20.8	-7.8
Cc1ccc(C(C)C)cc1NC(=O)Nc1ccc([N+](=O)[O-])cc1	-2.3	-6.4	120.9*	88.9*	-10.2	50.7
CN(C)CCCSc1nc(-c2ccccc2)nc2c1CCC2	0.1	-24.1	-4.9	17.1	11.5	71.3*
CC(=O)Oc1ccc(CC(C(=O)O)N2C(=O)c3ccccc3C2=O)cc1 (stereo unspecified)	-1.2	-2.4	-4.7	-1.6	-5.2	-10.5
O=C(N/N=C/c1sc2ccccc2c1O)c1ccccc1	5.2	21.3	102.9*	35.2	17.9	20.8
CN1CCN(/N=C/c2ccc(N(c3ccccc3)c3ccccc3)cc2)CC1	-5.8	4.2	1.9	85.6*	-5.6	29.7
c1ccc(-c2nnc(-c3ccccn3)c(-c3ccccn3)n2)nc1	0.1	-0.8	-0.4	-5.8	2.0	-10.3
SMILES	HIF act	Calb FLC	Beta cell apopt	CSC inhib	PolyA inh	T cruzi inh
Cc1ccc2c(c1)C1CN(C)CCC1N2C(=O)COc1ccc(N(C)C(=O)C(C)(C)C)cc1 (stereo unspecified)	0.1	-2.7	0.3	-1.4	-18.1	40.7
Cc1ccc(C2CC2C(=O)NNC(=S)Nc2cccc(C)c2)cc1 (stereo unspecified)	-0.2	?	3.2	34.1	-17.0	5.8
O=C(NCCn1cccn1)C1CCC(=O)N(CCc2ccc(Cl)cc2)C1 (stereo unspecified)	1.8	1.1	·	·	7.5	-15.3
CC1CCN(C(=O)Cn2c3ccccc3c3nc4n(c(=O)c32)CCS4)CC1	-0.6	90.8*	4.2	-4.8	17.9	-9.2
CCCOc1ccc(C(=O)C(CN2CCOCC2)c2ccccc2)cc1 (stereo unspecified)	2.6	1.4	79.0*	6.2	-19.8	-8.8
O=[N+]([O-])c1cc(-c2ccn[nH]2)ccc1Cl	0.0	-5.6	-6.2	-4.0	-18.5	-3.6
C=CCn1c(SCCC)nc2sc3c(c2c1=O)CCc1ccccc1-3	-0.3	7.6	5.7	83.0*	12.5	32.3
O=C(/C=C/c1ccc([N+](=O)[O-])s1)N1CCCCC1	-1.9	12.1	-35.6	-0.2	-10.0	0.1
CC(=O)N=c1sc2cc(C)ccc2n1C	-0.1	2.5	·	·	-12.1	33.8
Cc1ccc(S(=O)(=O)N2CCCCC2)cc1NC(=O)c1cccs1	·	·	3.2	-11.6	·	·
CC1(CCc2ccccc2)NC(=O)N(CC(=O)Nc2ccc3c(c2)OCCO3)C1=O (stereo unspecified)	-0.9	110.0*	-5.5	-3.5	-6.8	10.9
Cc1ccc2occ(/C=N/NC(=O)c3ccccc3O)c(=O)c2c1	6.4	78.8*	42.4	-7.4	5.0	6.6
O=C(N/N=C/c1cc([N+](=O)[O-])ccc1O)c1c[nH]c2ccccc12	4.1	1.8	78.1*	?	-2.0	4.3
CC(C)CCN(C(=O)COc1ccc(C#N)cc1)c1c(N)n(Cc2ccccc2)c(=O)[nH]c1=O	-0.2	4.7	-5.4	1.6	23.9	-0.8
Cc1cc(C)c2c(=O)n(CC(=O)Nc3cccc(Cl)c3C)sc2n1	0.0	0.8	-7.4	-1.9	1.5	57.6*
COc1cc(OC)cc(-c2sc3ccc(OC)cc3c2C#CCO)c1	·	·	-4.7	101.5*	·	·
COc1ccc(C(=O)/C=C/c2ccc(N3CCCCC3)c([N+](=O)[O-])c2)c(OC)c1	0.7	2.4	-2.6	96.5*	6.3	3.8
Cc1cccnc1CN1CCN(C(=O)c2cc(COc3ccc4ncccc4c3)on2)CC1	-0.8	-13.2	99.8*	12.1	6.6	-126.4
CCCSc1nsc(NC(=O)CC)n1	2.3	-2.1	·	-8.6	-6.9	54.1
COCCNc1nc(-c2cc3ccccc3o2)cs1	0.7	-2.7	1.0	10.7	9.2	-14.9
COc1ccc(C2=NOC(COc3ccc4c(C)cc(=O)oc4c3)C2)c(OC)c1 (stereo unspecified)	-0.4	-0.2	5.0	60.9	-1.9	10.5

High-throughput results (PubChem BioAssay)
